Reference: ChEMBL document CHEMBL4834477, “Synthesis and biological evaluation of novel purinyl quinazolinone derivatives as PI3Kδ-specific inhibitors for the treatment of hematologic malignancies” (Bioorg Med Chem, 2021)

Tests used:
SU-DHL-5 = test: Antiproliferative activity against human SU-DHL-5 cells assessed as reduction in cell viability at 10 uM by CellTiter-Glo luminescent cell viability assay relative to idelalisib; type: functional
Procedure, shortened: (§1)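 Cells were seeded at 5x10^4 per well and exposed to the compound at a single concentration: 10 μM for SUDHL-5 and 20 μM for MOLT-4. CellTiter-Glo reagent was added 1:1, mixed for 2 min to lyse the cells, and held 10 min at room temperature before reading luminescence. Readings were background-subtracted and normalized to control wells.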

MOLT-4 = test: Antiproliferative activity against human MOLT-4 cells assessed as reduction in cell viability at 20 uM by CellTiter-Glo luminescent cell viability assay relative to idelalisib; type: functional; procedure, shortened: as §1
[1] = biological target: Phosphatidylinositol 4,5-bisphosphate 3-kinase catalytic subunit gamma isoform (Homo sapiens, UniProt P48736); test: Inhibition of recombinant human full length His-tagged p110gamma expressed in baculovirus expression system measured after 60 mins in presence of ATP by ATP-competitive binding assay
Sequence of Phosphatidylinositol 4,5-bisphosphate 3-kinase catalytic subunit gamma isoform (P48736 whole entry, canonical isoform): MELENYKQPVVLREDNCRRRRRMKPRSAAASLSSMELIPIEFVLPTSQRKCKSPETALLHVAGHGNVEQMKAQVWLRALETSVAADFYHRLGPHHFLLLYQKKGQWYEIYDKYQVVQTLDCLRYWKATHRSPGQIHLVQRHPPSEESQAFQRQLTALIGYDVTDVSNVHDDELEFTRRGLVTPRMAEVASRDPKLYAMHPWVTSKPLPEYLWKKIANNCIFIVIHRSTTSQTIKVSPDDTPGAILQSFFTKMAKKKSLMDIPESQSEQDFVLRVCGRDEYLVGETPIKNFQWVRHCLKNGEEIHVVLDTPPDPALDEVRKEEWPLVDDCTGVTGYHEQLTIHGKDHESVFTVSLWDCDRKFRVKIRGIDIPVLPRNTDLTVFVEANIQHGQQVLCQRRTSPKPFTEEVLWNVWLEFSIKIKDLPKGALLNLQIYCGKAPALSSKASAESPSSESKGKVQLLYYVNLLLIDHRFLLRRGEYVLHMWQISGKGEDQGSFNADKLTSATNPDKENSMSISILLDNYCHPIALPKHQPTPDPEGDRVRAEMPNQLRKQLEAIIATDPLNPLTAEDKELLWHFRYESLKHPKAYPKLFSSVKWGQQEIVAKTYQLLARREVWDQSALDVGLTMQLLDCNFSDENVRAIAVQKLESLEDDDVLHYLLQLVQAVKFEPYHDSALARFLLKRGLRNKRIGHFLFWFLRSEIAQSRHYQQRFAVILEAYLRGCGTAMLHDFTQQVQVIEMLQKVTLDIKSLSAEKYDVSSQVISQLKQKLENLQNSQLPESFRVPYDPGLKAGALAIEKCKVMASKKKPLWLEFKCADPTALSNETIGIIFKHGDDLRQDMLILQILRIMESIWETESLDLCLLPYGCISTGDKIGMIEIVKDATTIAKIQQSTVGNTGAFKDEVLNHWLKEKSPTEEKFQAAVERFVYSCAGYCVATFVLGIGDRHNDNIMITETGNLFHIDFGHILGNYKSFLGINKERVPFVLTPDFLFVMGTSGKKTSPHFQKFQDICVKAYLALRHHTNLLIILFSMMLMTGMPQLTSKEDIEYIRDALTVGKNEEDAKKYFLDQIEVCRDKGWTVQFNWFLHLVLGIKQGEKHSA
Procedure, shortened: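 SelectScreen ATP-competitive assay using 10-point titration with 1 μM top final compound concentration. Kinase, substrate and ATP mixed in 30 mM HEPES buffer and reacted 60 min. IC50 taken as the mean of three independent experiments.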

[2] = Tmax in Sprague-Dawley rat at 1 mg/kg, po measured for 24 hrs by LC-MS/MS analysis; type: ADME, organism-based; details: in vivo
Procedure, shortened: (§2)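 Sprague-Dawley rats dosed orally at 1 or 3 mg/kg, three animals per group. Blood sampled at 0.25, 0.5, 1, 2, 4, 8 and 24 h post-dose. Plasma separated by centrifugation, extracted and quantified by LC-MS/MS. PK parameters (Cmax, AUClast, Tmax, t1/2) derived by non-compartmental software.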

[3] = Half life in Sprague-Dawley rat at 1 mg/kg, po measured for 24 hrs by LC-MS/MS analysis; type: ADME, organism-based; details: in vivo; procedure, shortened: as §2

IC50 [1] [nM]	Tmax [2] [h]	half-life [3] [h]	SMILES	fold change (FC) (SU-DHL-5)	fold change (FC) (MOLT-4)
			Cc1cccc2nc([C@@H](Nc3ncnc4nc[nH]c34)C3CC3)n(-c3ccccc3)c(=O)c12	5	5
19.1	0.5	10.2	O=c1c2c(F)cccc2nc([C@@H](Nc2ncnc3nc[nH]c23)C2CC2)n1-c1ccccc1		
